In ChEMBL document CHEMBL1817556, “Substituted lactam and cyclic azahemiacetals modulate Pseudomonas aeruginosa quorum sensing” (Bioorg Med Chem, 2011):
Each block holds one molecule with its values, some of them ahead of it.

Legend:
[1] = biological target: T1, Acyl-homoserine-lactone synthase (Pseudomonas aeruginosa (strain ATCC 15692 / PAO1 / 1C / PRS 101 / LMG12228)) (UniProt P33883); test: Modulation of Pseudomonas aeruginosa lacZ-fused lasI expressed in Escherichia coli DH5alpha co-expressing pBAD-lasR assessed as 3-oxo-C12-AHL-induced effect at 0.33 mM after 3 hrs by beta-galactosidase assay relative to control
T1 sequence (whole entry): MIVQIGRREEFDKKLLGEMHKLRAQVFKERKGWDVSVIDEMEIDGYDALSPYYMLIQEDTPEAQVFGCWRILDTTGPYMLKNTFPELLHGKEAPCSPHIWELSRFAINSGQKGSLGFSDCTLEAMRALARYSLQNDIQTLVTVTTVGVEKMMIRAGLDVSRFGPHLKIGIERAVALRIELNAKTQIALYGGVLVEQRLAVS
In short: (§1)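 E. coli DH5α carrying pSC11 (PlasI-lacZ translational fusion) and pJN105L (PBAD-lasR) was grown overnight in LB with ampicillin (100 μg/ml) and gentamicin (15 μg/ml), then diluted to OD600 0.150. Arabinose (0.2% w/v), 3-oxo-C12-AHL (2 μM) and test compound or DMSO were added. Cultures were shaken 3 h at 37 °C. β-Galactosidase activity was read in Miller units and expressed as % of the solvent sample. Triplicates per biological replicate, repeated at least twice; paired two-tailed t-test.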

[2] = biological target: T1, Acyl-homoserine-lactone synthase (Pseudomonas aeruginosa (strain ATCC 15692 / PAO1 / 1C / PRS 101 / LMG12228)); test: Modulation of Pseudomonas aeruginosa lacZ-fused lasI expressed in Escherichia coli DH5alpha co-expressing pBAD-lasR assessed as 3-oxo-C12-AHL-induced effect at 0.66 mM after 3 hrs by beta-galactosidase assay relative to control; in short: as §1
[3] = biological target: 3-(3-hydroxydecanoyloxy)decanoate synthase (Pseudomonas aeruginosa (strain ATCC 15692 / PAO1 / 1C / PRS 101 / LMG12228)) (UniProt Q51559); test: Modulation of Pseudomonas aeruginosa lacZ-fused rhlA expressed in Escherichia coli DH5alpha co-expressing Ptac-rhlR assessed as C4-AHL-induced effect at 0.50 mM after 4 hrs by beta-galactosidase assay relative to control
In short: (§2)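 rhl reporter: E. coli DH5α carrying pECP61.5 (Ptac-rhlR, PrhlA-lacZ) was grown overnight in LB with ampicillin (100 μg/ml) only, then diluted to OD600 0.150. It was induced with 1 mM IPTG, and 2 μM C4-HSL plus compound or DMSO were added at OD600 1.0. Cultures were shaken 4 h at 37 °C. β-Galactosidase activity was read in Miller units as % of the solvent sample. Triplicates per biological replicate, at least two repeats; paired two-tailed t-test.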

[4] = biological target: 3-(3-hydroxydecanoyloxy)decanoate synthase (Pseudomonas aeruginosa (strain ATCC 15692 / PAO1 / 1C / PRS 101 / LMG12228)) (UniProt Q51559); test: Modulation of Pseudomonas aeruginosa lacZ-fused rhlA expressed in Escherichia coli DH5alpha co-expressing Ptac-rhlR assessed as C4-AHL-induced effect at 0.33 mM after 4 hrs by beta-galactosidase assay relative to control; in short: as §2
[5] = biological target: 3-(3-hydroxydecanoyloxy)decanoate synthase (Pseudomonas aeruginosa (strain ATCC 15692 / PAO1 / 1C / PRS 101 / LMG12228)) (UniProt Q51559); test: Modulation of Pseudomonas aeruginosa lacZ-fused rhlA expressed in Escherichia coli DH5alpha co-expressing Ptac-rhlR assessed as C4-AHL-induced effect at 0.66 mM after 4 hrs by beta-galactosidase assay relative to control
In short: (§3)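 E. coli DH5α carrying pECP61.5 (Ptac-rhlR, PrhlA-lacZ), grown overnight in LB with ampicillin 100 μg/ml and diluted to OD600 0.150. At OD600 1.0, 1 mM IPTG, 2 μM C4-HSL and compound or DMSO were added. Cultures were shaken 4 h at 37 °C, then β-galactosidase was read in Miller units. Activity is % of solvent sample, from triplicates per biological replicate, with at least two repeats.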

[6] = biological target: T1, Acyl-homoserine-lactone synthase (Pseudomonas aeruginosa (strain ATCC 15692 / PAO1 / 1C / PRS 101 / LMG12228)); test: Modulation of Pseudomonas aeruginosa lacZ-fused lasI expressed in Escherichia coli DH5alpha co-expressing pBAD-lasR assessed as 3-oxo-C12-AHL-induced effect at 0.17 mM after 3 hrs by beta-galactosidase assay relative to control; in short: as §1
[7] = biological target: 3-(3-hydroxydecanoyloxy)decanoate synthase (Pseudomonas aeruginosa (strain ATCC 15692 / PAO1 / 1C / PRS 101 / LMG12228)) (UniProt Q51559); test: Modulation of Pseudomonas aeruginosa lacZ-fused rhlA expressed in Escherichia coli DH5alpha co-expressing Ptac-rhlR assessed as C4-AHL-induced effect at 0.17 mM after 4 hrs by beta-galactosidase assay relative to control; in short: as §2
[8] = biological target: T1, Acyl-homoserine-lactone synthase (Pseudomonas aeruginosa (strain ATCC 15692 / PAO1 / 1C / PRS 101 / LMG12228)); test: Modulation of Pseudomonas aeruginosa lacZ-fused lasI expressed in Escherichia coli DH5alpha co-expressing pBAD-lasR assessed as 3-oxo-C12-AHL-induced effect at 0.50 mM after 3 hrs by beta-galactosidase assay relative to control; in short: as §1
[9] = biological target: T2, Transcriptional activator protein LasR (Pseudomonas aeruginosa (strain ATCC 15692 / PAO1 / 1C / PRS 101 / LMG12228), UniProt P25084); test: Inhibition of Pseudomonas aeruginosa LasR
T2 sequence (P25084 whole entry): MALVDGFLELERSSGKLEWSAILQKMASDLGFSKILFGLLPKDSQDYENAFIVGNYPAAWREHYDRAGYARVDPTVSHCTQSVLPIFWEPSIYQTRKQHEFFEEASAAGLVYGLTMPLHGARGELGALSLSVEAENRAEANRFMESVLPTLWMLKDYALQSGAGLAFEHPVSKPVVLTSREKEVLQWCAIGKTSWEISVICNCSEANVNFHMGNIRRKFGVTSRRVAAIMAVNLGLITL

[10] = biological target: 3-(3-hydroxydecanoyloxy)decanoate synthase (Pseudomonas aeruginosa (strain ATCC 15692 / PAO1 / 1C / PRS 101 / LMG12228)) (UniProt Q51559); test: Modulation of Pseudomonas aeruginosa lacZ-fused rhlA expressed in Escherichia coli DH5alpha co-expressing Ptac-rhlR assessed as C4-AHL-induced effect at 0.70 mM after 4 hrs by beta-galactosidase assay relative to control; in short: as §3
[11] = biological target: 3-(3-hydroxydecanoyloxy)decanoate synthase (Pseudomonas aeruginosa (strain ATCC 15692 / PAO1 / 1C / PRS 101 / LMG12228)) (UniProt Q51559); test: Modulation of Pseudomonas aeruginosa lacZ-fused rhlA expressed in Escherichia coli DH5alpha co-expressing Ptac-rhlR assessed as C4-AHL-induced effect at 0.93 mM after 4 hrs by beta-galactosidase assay relative to control; in short: as §3
[12] = biological target: T1, Acyl-homoserine-lactone synthase (Pseudomonas aeruginosa (strain ATCC 15692 / PAO1 / 1C / PRS 101 / LMG12228)); test: Modulation of Pseudomonas aeruginosa lacZ-fused lasI expressed in Escherichia coli DH5alpha co-expressing pBAD-lasR assessed as 3-oxo-C12-AHL-induced effect at 0.70 mM after 3 hrs by beta-galactosidase assay relative to control; in short: as §1
[13] = biological target: 3-(3-hydroxydecanoyloxy)decanoate synthase (Pseudomonas aeruginosa (strain ATCC 15692 / PAO1 / 1C / PRS 101 / LMG12228)) (UniProt Q51559); test: Modulation of Pseudomonas aeruginosa lacZ-fused rhlA expressed in Escherichia coli DH5alpha co-expressing Ptac-rhlR assessed as C4-AHL-induced effect at 0.47 mM after 4 hrs by beta-galactosidase assay relative to control; in short: as §2
[14] = biological target: T1, Acyl-homoserine-lactone synthase (Pseudomonas aeruginosa (strain ATCC 15692 / PAO1 / 1C / PRS 101 / LMG12228)); test: Modulation of Pseudomonas aeruginosa lacZ-fused lasI expressed in Escherichia coli DH5alpha co-expressing pBAD-lasR assessed as 3-oxo-C12-AHL-induced effect at 0.23 mM after 3 hrs by beta-galactosidase assay relative to control; in short: as §1
[15] = biological target: 3-(3-hydroxydecanoyloxy)decanoate synthase (Pseudomonas aeruginosa (strain ATCC 15692 / PAO1 / 1C / PRS 101 / LMG12228)) (UniProt Q51559); test: Modulation of Pseudomonas aeruginosa lacZ-fused rhlA expressed in Escherichia coli DH5alpha co-expressing Ptac-rhlR assessed as C4-AHL-induced effect at 0.23 mM after 4 hrs by beta-galactosidase assay relative to control; in short: as §2
[16] = biological target: T1, Acyl-homoserine-lactone synthase (Pseudomonas aeruginosa (strain ATCC 15692 / PAO1 / 1C / PRS 101 / LMG12228)); test: Modulation of Pseudomonas aeruginosa lacZ-fused lasI expressed in Escherichia coli DH5alpha co-expressing pBAD-lasR assessed as 3-oxo-C12-AHL-induced effect at 0.93 mM after 3 hrs by beta-galactosidase assay relative to control; in short: as §1
[17] = biological target: T1, Acyl-homoserine-lactone synthase (Pseudomonas aeruginosa (strain ATCC 15692 / PAO1 / 1C / PRS 101 / LMG12228)); test: Modulation of Pseudomonas aeruginosa lacZ-fused lasI expressed in Escherichia coli DH5alpha co-expressing pBAD-lasR assessed as 3-oxo-C12-AHL-induced effect at 0.47 mM after 3 hrs by beta-galactosidase assay relative to control; in short: as §1
[18] = biological target: T1, Acyl-homoserine-lactone synthase (Pseudomonas aeruginosa (strain ATCC 15692 / PAO1 / 1C / PRS 101 / LMG12228)); test: Modulation of Pseudomonas aeruginosa lacZ-fused lasI expressed in Escherichia coli DH5alpha co-expressing pBAD-lasR assessed as 3-oxo-C12-AHL-induced effect at 0.40 mM after 3 hrs by beta-galactosidase assay relative to control; in short: as §1
[19] = biological target: 3-(3-hydroxydecanoyloxy)decanoate synthase (Pseudomonas aeruginosa (strain ATCC 15692 / PAO1 / 1C / PRS 101 / LMG12228)) (UniProt Q51559); test: Modulation of Pseudomonas aeruginosa lacZ-fused rhlA expressed in Escherichia coli DH5alpha co-expressing Ptac-rhlR assessed as C4-AHL-induced effect at 0.20 mM after 4 hrs by beta-galactosidase assay relative to control; in short: as §2
[20] = biological target: T1, Acyl-homoserine-lactone synthase (Pseudomonas aeruginosa (strain ATCC 15692 / PAO1 / 1C / PRS 101 / LMG12228)); test: Modulation of Pseudomonas aeruginosa lacZ-fused lasI expressed in Escherichia coli DH5alpha co-expressing pBAD-lasR assessed as 3-oxo-C12-AHL-induced effect at 0.20 mM after 3 hrs by beta-galactosidase assay relative to control; in short: as §1
[21] = biological target: T1, Acyl-homoserine-lactone synthase (Pseudomonas aeruginosa (strain ATCC 15692 / PAO1 / 1C / PRS 101 / LMG12228)); test: Modulation of Pseudomonas aeruginosa lacZ-fused lasI expressed in Escherichia coli DH5alpha co-expressing pBAD-lasR assessed as 3-oxo-C12-AHL-induced effect at 0.60 mM after 3 hrs by beta-galactosidase assay relative to control; in short: as §1
[22] = biological target: 3-(3-hydroxydecanoyloxy)decanoate synthase (Pseudomonas aeruginosa (strain ATCC 15692 / PAO1 / 1C / PRS 101 / LMG12228)) (UniProt Q51559); test: Modulation of Pseudomonas aeruginosa lacZ-fused rhlA expressed in Escherichia coli DH5alpha co-expressing Ptac-rhlR assessed as C4-AHL-induced effect at 0.40 mM after 4 hrs by beta-galactosidase assay relative to control; in short: as §2
[23] = biological target: 3-(3-hydroxydecanoyloxy)decanoate synthase (Pseudomonas aeruginosa (strain ATCC 15692 / PAO1 / 1C / PRS 101 / LMG12228)) (UniProt Q51559); test: Modulation of Pseudomonas aeruginosa lacZ-fused rhlA expressed in Escherichia coli DH5alpha co-expressing Ptac-rhlR assessed as C4-AHL-induced effect at 0.60 mM after 4 hrs by beta-galactosidase assay relative to control; in short: as §3
[24] = biological target: T1, Acyl-homoserine-lactone synthase (Pseudomonas aeruginosa (strain ATCC 15692 / PAO1 / 1C / PRS 101 / LMG12228)); test: Modulation of Pseudomonas aeruginosa lacZ-fused lasI expressed in Escherichia coli DH5alpha co-expressing pBAD-lasR assessed as 3-oxo-C12-AHL-induced effect at 0.80 mM after 3 hrs by beta-galactosidase assay relative to control; in short: as §1
[25] = biological target: 3-(3-hydroxydecanoyloxy)decanoate synthase (Pseudomonas aeruginosa (strain ATCC 15692 / PAO1 / 1C / PRS 101 / LMG12228)) (UniProt Q51559); test: Modulation of Pseudomonas aeruginosa lacZ-fused rhlA expressed in Escherichia coli DH5alpha co-expressing Ptac-rhlR assessed as C4-AHL-induced effect at 0.80 mM after 4 hrs by beta-galactosidase assay relative to control; in short: as §3

Structure (SMILES): CCCCCCCCCC(=O)CC(=O)NC1CCCCC1=O (stereo unspecified)
IC50 [9]: 10 µM

Structure (SMILES): CCCCCCCCCCCC(=O)N[C@H]1CCOC1=O
IC50 [9]: 0.04 µM

Second part, the molecule after the results:

Activity [1]: 56% | Activity [2]: 34% | Activity [3]: 91% | Activity [4]: 93% | Activity [5]: 96% | Activity [6]: 72% | Activity [7]: 98% | Activity [8]: 45%
Structure (SMILES): CCCCCCCCCCCCSC[C@@H]1CCC(O)N1 (mixture of isomers)

Activity [10]: 130% | Activity [11]: 145% | Activity [12]: 74% | Activity [13]: 126% | Activity [14]: 106% | Activity [15]: 126% | Activity [16]: 61% | Activity [17]: 87%
Structure (SMILES): CCCCCCSC[C@@H]1CCC(=O)N1

Activity [18]: 68% | Activity [19]: 94% | Activity [20]: 84% | Activity [21]: 51% | Activity [22]: 105% | Activity [23]: 109% | Activity [24]: 42% | Activity [25]: 116%
Structure (SMILES): CCCCCCSC[C@H]1NC(O)[C@H](O)[C@@H]1O (mixture of isomers)
